Data taken from ChEMBL document CHEMBL1157863, “Synthesis and antiviral activity of new acrylamide derivatives containing 1,2,3-thiadiazole as inhibitors of hepatitis B virus replication” (Eur J Med Chem, 2010).
Converted amounts (≈) assume the structure as drawn.

How the values were obtained:
Hepatitis B virus [1] = experiment: Antiviral activity against HBV infected in HepG2(2.2.15) cells assessed as inhibition of viral DNA replication after 8 days by dot blot hybridization
Hepatitis B virus [2] = experiment: Antiviral activity against HBV infected in HepG2(2.2.15) cells assessed as inhibition of viral surface antigen secretion after 8 days by radio immunoassay; type: functional, organism-based
How it was run: (§1)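 Confluent 2.2.15 cultures were dosed at several concentrations in RPMI 1640 with 2% FBS, with fresh medium and compound each day for 8 days and untreated cell controls. HBsAg and HBeAg secreted into the supernatant were quantified by radioimmunoassay kits.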

[3] = Cytotoxicity against human HepG2(2.2.15) cells after 9 days by neutral red dye uptake assay; settings: read-out: TC50
[4] = Selectivity index, ratio of TC50 for human HepG2(2.2.15) cells to IC50 for Hepatitis B virus DNA replication; type: toxicity
[5] = Selectivity index, ratio of TC50 for human HepG2(2.2.15) cells to IC50 for Hepatitis B virus early antigen secretion; type: toxicity
Hepatitis B virus [6] = experiment: Antiviral activity against HBV infected in HepG2(2.2.15) cells assessed as inhibition of viral early antigen secretion after 8 days by radio immunoassay; type: functional, organism-based; settings: HepG2 2.2.15, 192 h
How it was run: as §1

[7] = Hepatitis B virus, HepG2 2.2.15, 192 h, read-out: IC50

With `Cc1nnsc1C(=O)N/C(C(=O)N1CCOCC1)=C(\Br)c1snnc1C` the IC50 (Hepatitis B virus [1]; hepg2 2.2.15) was “Not Active”, the IC50 (Hepatitis B virus [2]) was “Not Active” and the CC50 at 216 h [3] was 47.7 µg/mL (≈ 104 µM).
With `Cc1nnsc1C(=O)N/C(C(=O)N1CCCCC1)=C(\Br)c1ccccc1` the IC50 (Hepatitis B virus [1]; hepg2 2.2.15) was “Not Active”, the IC50 (Hepatitis B virus [2]) was “Not Active” and the CC50 at 216 h [3] was 111 µg/mL (≈ 255 µM).
For `Cc1nnsc1C(=O)N/C(C(=O)N1CCCCC1)=C(\Br)c1ccccc1Cl`, the IC50 (Hepatitis B virus [1]; [7]) was 10.4 µg/mL (≈ 22.1 µM), the IC50 (Hepatitis B virus [2]) was “Not Active” and the CC50 at 216 h [3] was 86.2 µg/mL (≈ 184 µM). For the same compound, the selectivity ratio [4] was 8.29.
With `Cc1nnsc1C(=O)N/C(C(=O)N1CCCCC1)=C(\Br)c1ccc(Cl)cc1` the IC50 (Hepatitis B virus [1]; [7]) was 3.59 µg/mL (≈ 7.64 µM), the IC50 (Hepatitis B virus [2]) was “Not Active” and the CC50 at 216 h [3] was 17.8 µg/mL (≈ 37.9 µM). For the same compound, the selectivity ratio [4] was 4.96.
For `Cc1nnsc1C(=O)N/C(C(=O)N1CCCCC1)=C(\Cl)c1ccccc1`, the IC50 (Hepatitis B virus [1]; hepg2 2.2.15) was “Not Active”, the selectivity ratio [5] was 5.23 and the IC50 (Hepatitis B virus [2]) was “Not Active”. The CC50 at 216 h [3] was 64.2 µg/mL (≈ 164 µM) and the IC50 (Hepatitis B virus [6]) was 12.3 µg/mL (≈ 31.4 µM).
For `Cc1nnsc1/C(Br)=C(/NC(=O)c1ccccc1)C(=O)N1CCCCC1`, the IC50 (Hepatitis B virus [1]; [7]) was 9 µg/mL (≈ 20.7 µM), the IC50 (Hepatitis B virus [2]) was “Not Active” and the CC50 at 216 h [3] was 192 µg/mL (≈ 442 µM). For the same compound, the selectivity ratio [4] was 21.4.
In the case of `Cc1nnsc1/C(Br)=C(/NC(=O)c1ccccc1)C(=O)N1CCOCC1`, the IC50 (Hepatitis B virus [1]; [7]) is reported as 30.5 µg/mL (≈ 69.8 µM), the IC50 (Hepatitis B virus [2]) is reported as “Not Active” and the CC50 at 216 h [3] is reported as 333 µg/mL (≈ 762 µM). For the same compound, the selectivity ratio [4] was 10.9.
In the case of `CCN(CC)C(=O)/C(NC(=O)c1ccccc1)=C(/Br)c1snnc1C`, the IC50 (Hepatitis B virus [1]; hepg2 2.2.15) is reported as “Not Active”, the IC50 (Hepatitis B virus [2]) is reported as “Not Active” and the CC50 at 216 h [3] is reported as 86.2 µg/mL (≈ 204 µM).
For `Cc1nnsc1/C(Cl)=C(/NC(=O)c1ccccc1)C(=O)N1CCOCC1`, the IC50 (Hepatitis B virus [1]; hepg2 2.2.15) was “Not Active”, the IC50 (Hepatitis B virus [2]) was “Not Active” and the CC50 at 216 h [3] was 577 µg/mL (≈ 1470 µM).
In the case of `Cc1nnsc1/C=C(/NC(=O)c1ccccc1)C(=O)N1CCCCC1`, the IC50 (Hepatitis B virus [1]; hepg2 2.2.15) is reported as “Not Active”, the IC50 (Hepatitis B virus [2]) is reported as “Not Active” and the CC50 at 216 h [3] is reported as 231 µg/mL (≈ 648 µM).
With `Nc1ccn([C@@H]2CS[C@H](CO)O2)c(=O)n1` [LAMIVUDINE] the IC50 (Hepatitis B virus [1]; [7]) was 14.8 µg/mL (≈ 64.6 µM), the IC50 (Hepatitis B virus [2]) was “Not Active” and the CC50 at 216 h [3] was 962 µg/mL (≈ 4190 µM). The selectivity ratio [4] was 65.
